{"data": "Published values of several laboratories", "target": "Vascular endothelial growth factor receptor 2 (KDR, Homo sapiens, UniProt P35968)", "note": "Compare with care: the assays were run in different laboratories."}
{"SMILES": "CCCS(=O)(=O)Nc1ccc(F)c(C(=O)c2c[nH]c3ncc(-c4ccc(Cl)cc4)cc23)c1F", "observed": "enzyme activity", "mode": "inhibitor", "tested at": "1 µM", "quantity": "inhibition", "value": "< 20%"}
{"SMILES": "CN(C)C1CCN(CC#Cc2nn(C3CCCC3)c3nc(NCc4ccccc4)ncc23)C1 (stereo not shown)", "observed": "enzyme activity", "mode": "inhibitor", "technique": "FRET", "tested at": "10 µM", "quantity": "inhibition", "value": "56%"}
{"SMILES": "C[S+]([O-])c1ccc(-c2nc(-c3ccncc3)c(-c3ccc(F)cc3)[nH]2)cc1 (stereo not shown)", "observed": "cell-free assay", "tested at": "0.5 µM", "quantity": "remaining signal", "value": "99.2%"}
{"SMILES": "COc1ccc(NC(=O)c2c(Nc3ccccc3)sc(C(=O)NN=Cc3cc(OC)c(OC)c(OC)c3)c2NC(C)=O)cc1", "observed": "enzyme activity", "mode": "inhibitor", "tested at": "1 µM", "quantity": "remaining activity", "value": "82.1%"}
{"SMILES": "Cc1ccc(C(=O)Nc2ccc(CN3CCN(C)CC3)c(C(F)(F)F)c2)cc1C#Cc1cnc2cccnn12", "observed": "cell-free assay", "tested at": "23.5 nM", "quantity": "remaining signal", "value": "15%"}
{"SMILES": "COc1ccc(-c2cnc3c(-c4ccsc4)cnn3c2)cc1", "observed": "cell-free assay", "tested at": "0.5 µM", "quantity": "remaining signal", "value": "79.8%"}
{"SMILES": "COc1cc2ncnc(Nc3ccc(Oc4ccccc4)cc3C)c2cc1OC", "observed": "enzyme activity", "mode": "inhibitor", "tested at": "1 µM", "quantity": "inhibition", "value": "14%"}
{"SMILES": "COc1ccc(NC(=O)c2c(Nc3ccccc3)sc(C#N)c2NC(=O)CNc2ccc(Cl)cc2)cc1", "observed": "enzyme activity", "mode": "inhibitor", "tested at": "0.1 µM", "quantity": "remaining activity", "value": "61.3%"}
{"SMILES": "O=C1NC(=O)c2cc(Nc3ccc(F)cc3)c(Nc3ccc(F)cc3)cc21", "observed": "cell-free assay", "tested at": "0.5 µM", "quantity": "remaining signal", "value": "97.9%"}
{"SMILES": "COc1ccc(NC(=O)c2c(Nc3ccccc3)sc(C#N)c2NC(=O)CNc2ccc(Br)cc2)cc1", "observed": "enzyme activity", "mode": "inhibitor", "tested at": "1 µM", "quantity": "remaining activity", "value": "51.3%"}
{"SMILES": "CNC(=O)c1c(C)oc2cc(Oc3ncnc4cc(OC)c(OC)cc34)ccc12", "observed": "enzyme activity", "mode": "inhibitor", "tested at": "0.1 µM", "quantity": "inhibition", "value": "89.9%"}
{"SMILES": "COc1ccc(NC(=O)c2c(Nc3ccccc3)sc(C(=O)NN=Cc3ccc(Cl)cc3)c2NC(C)=O)cc1", "observed": "enzyme activity", "mode": "inhibitor", "tested at": "100 µM", "quantity": "remaining activity", "value": "60.6%"}
{"SMILES": "Cn1nc(C(=O)NCc2ccc(C(=O)O)cc2)cc1-c1ccc2[nH]ccc2c1", "observed": "cell-free assay", "technique": "competition with immobilised ligand", "tested at": "0.1 µM", "quantity": "remaining binding", "value": "85%"}
{"SMILES": "COc1cc2c(N3CCN(C(=O)Nc4ccc(OC(C)C)cc4)CC3)ncnc2cc1OCCCN1CCCCC1", "observed": "cell-free assay", "tested at": "0.5 µM", "quantity": "remaining signal", "value": "106%"}
{"SMILES": "COc1ccc(NC(=O)c2c(Nc3ccccc3)sc(C(=O)NN=Cc3ccc(OC)c(O)c3)c2NC(C)=O)cc1", "observed": "enzyme activity", "mode": "inhibitor", "tested at": "10 µM", "quantity": "remaining activity", "value": "46.1%"}
{"SMILES": "CC(C)c1ccc(NC(=O)c2cccs2)c(-c2nc3ccccc3[nH]c2=O)c1", "observed": "enzyme activity", "mode": "inhibitor", "tested at": "1 µM", "quantity": "activity vs control", "value": "25%"}
{"SMILES": "COc1cc(-c2cn(C3CCc4ccccc4N(CC(F)(F)F)C3=O)nn2)ccc1-n1ccc(C)n1 (stereo not shown)", "observed": "cell-free assay", "technique": "competition with immobilised ligand", "tested at": "1 µM", "quantity": "remaining binding", "value": "79%"}
{"SMILES": "Oc1cccc(-c2nc(N3CCOCC3)c3oc4ncccc4c3n2)c1", "observed": "cell-free assay", "tested at": "0.5 µM", "quantity": "remaining signal", "value": "85.9%"}
{"SMILES": "C[C@H](c1cccc(C#N)c1)n1cc(Cl)cc(C(N)=O)c1=N", "observed": "cell-free assay", "technique": "competition with immobilised ligand", "tested at": "1 µM", "quantity": "remaining binding", "value": "88%"}
{"SMILES": "COc1ccc(NC(=O)c2c(Nc3ccccc3)sc(C#N)c2NC(=O)CNc2ccc([N+](=O)[O-])cc2)cc1", "observed": "enzyme activity", "mode": "inhibitor", "tested at": "10 nM", "quantity": "remaining activity", "value": "98%"}
{"SMILES": "Cc1[nH]c(/C=C2\\C(=O)Nc3ccc(F)cc32)c(C)c1C(=O)N[C@H]1CCN(C(=O)N(C)C)C1", "observed": "enzyme activity", "mode": "inhibitor", "tested at": "1 µM", "quantity": "remaining activity", "value": "9%"}
{"SMILES": "Cc1c[nH]c2nccc(Oc3c(F)cc(Nc4cc(Cl)nc(N)n4)cc3F)c12", "observed": "cell-free assay", "technique": "competition with immobilised ligand", "tested at": "0.1 µM", "quantity": "remaining binding", "value": "81%"}
{"SMILES": "COc1ccc(C=NNC(=O)c2sc(Nc3ccccc3)c(C(=O)Nc3ccc(OC)cc3)c2NC(C)=O)cc1", "observed": "enzyme activity", "mode": "inhibitor", "tested at": "100 µM", "quantity": "remaining activity", "value": "35.1%"}
{"SMILES": "CS(=O)(=O)NCC[C@H](NC(=O)c1cncc2c1cnn2-c1ccc(F)cc1)c1ccnc(S(C)(=O)=O)c1", "observed": "cell-free assay", "technique": "competition with immobilised ligand", "tested at": "1 µM", "quantity": "remaining binding", "value": "100%"}
{"SMILES": "CC/C(=N\\NC(=O)NCc1cccc(O)c1)c1ccc(O)c(C)c1O", "observed": "enzyme activity", "mode": "inhibitor", "tested at": "0.1 µM", "quantity": "inhibition", "value": "2.7%"}
{"SMILES": "N#Cc1ccc(Nc2ccc3[nH]c(=O)[nH]c3c2)c(Cl)c1", "observed": "cell-free assay", "technique": "competition with immobilised ligand", "tested at": "1 µM", "quantity": "remaining binding", "value": "99%"}
{"SMILES": "CNc1cccc2cc(C(=O)Nc3ccc(C(=O)O)cc3)c(=O)[nH]c12", "observed": "enzyme activity", "mode": "inhibitor", "tested at": "10 µM", "quantity": "inhibition", "value": "4.8%"}
{"SMILES": "CCC(=N\\O)/C(C)=C/c1ccc(F)cc1", "observed": "cell-free assay", "technique": "competition with immobilised ligand", "tested at": "1 µM", "quantity": "remaining binding", "value": "81%"}
{"SMILES": "CS(=O)(=O)Nc1cccc(-c2csc(NC(=O)CSc3nc4nccnc4c(=O)n3CCc3ccccc3)n2)c1", "observed": "enzyme activity", "mode": "inhibitor", "tested at": "10 µM", "quantity": "inhibition", "value": "0%"}
{"SMILES": "CN(C)c1ncnc(-c2ccc3nc(Nc4cc(CN5CCN(C(=O)CC(F)(F)F)CC5)ccn4)[nH]c3c2)c1Cl", "observed": "cell-free assay", "technique": "competition with immobilised ligand", "tested at": "1 µM", "quantity": "remaining binding", "value": "74%"}
{"SMILES": "Cc1ccc(NC(=O)c2ccc(C)c(C(F)(F)F)c2)cc1C#Cc1nn(C2CCC(O)CC2)c2ncnc(N)c12 (stereo not shown)", "observed": "cell-free assay", "tested at": "10 µM", "quantity": "remaining signal", "value": "2%"}
